Tests used:
Mus musculus [1] = assay: Toxicity in Kunming mouse assessed as fibrosis in hepatocytes at 102 mg/kg, po administered once daily for 14 days by hematoxylin/eosin staining based optical microscopic analysis; type: organism-based; conditions: in vivo, 336 h
In short: (§1)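 Kunming mice, four per group, dosed orally once daily for 14 days with 102 mg/kg or saline control; body weight recorded every other day. Heart, liver, spleen, lung and kidney fixed in 10% buffered formalin, paraffin-embedded, sectioned, stained with hematoxylin and eosin, and examined by optical microscopy.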

[2] = biological target: T1, Organic cation/carnitine transporter 2 (Rattus norvegicus, UniProt O70594); assay: Ratio of drug transport assessed as OCTN2 transporter mediated effective permeability in rat duodenum at 76 uM in absence of L-carnitine to drug transport assessed as OCTN2 transporter mediated effective permeability in rat duodenum at 76 uM in presence of L-carnitine; type: ADME
T1 sequence (O70594 whole entry): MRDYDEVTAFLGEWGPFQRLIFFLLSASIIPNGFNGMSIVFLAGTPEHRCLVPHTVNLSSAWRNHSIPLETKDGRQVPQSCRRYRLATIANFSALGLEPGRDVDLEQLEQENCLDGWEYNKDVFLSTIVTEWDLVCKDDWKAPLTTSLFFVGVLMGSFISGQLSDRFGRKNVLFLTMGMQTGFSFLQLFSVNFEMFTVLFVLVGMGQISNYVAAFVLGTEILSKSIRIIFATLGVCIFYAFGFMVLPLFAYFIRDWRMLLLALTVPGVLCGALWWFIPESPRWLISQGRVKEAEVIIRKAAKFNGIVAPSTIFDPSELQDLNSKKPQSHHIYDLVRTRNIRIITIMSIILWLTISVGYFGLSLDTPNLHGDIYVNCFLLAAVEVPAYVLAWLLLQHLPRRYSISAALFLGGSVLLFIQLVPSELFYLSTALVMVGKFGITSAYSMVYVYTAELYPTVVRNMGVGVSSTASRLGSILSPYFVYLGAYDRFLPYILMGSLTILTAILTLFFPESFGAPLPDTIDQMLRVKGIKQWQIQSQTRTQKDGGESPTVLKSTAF

[3] = Stability of the compound in pH 6.8 phosphate buffer at 5 uM by HPLC method; type: physicochemical; conditions: pH 6.8, 5 µM
In short: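 Compound dissolved at 5 µM in phosphate buffer (pH 1.2, 6.8 or 7.4), held at 37 °C for 24 h. Aliquots taken at intervals and analysed by HPLC. t1/2 = 0.693/k from linear regression of pseudo-first-order kinetics.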

[4] = biological target: T2, Organic cation/carnitine transporter 2 (Homo sapiens, UniProt O76082); assay: Ratio of drug transport assessed as OCTN2 transporter mediated cell permeability in human Caco2 cells at 25 uM in absence of L-carnitine to drug transport assessed as OCTN2 transporter mediated cell permeability in human Caco2 cells at 25 uM in presence of L-carnitine; type: ADME, cell-based; conditions: caco-2, 25 µM
T2 sequence (O76082 whole entry): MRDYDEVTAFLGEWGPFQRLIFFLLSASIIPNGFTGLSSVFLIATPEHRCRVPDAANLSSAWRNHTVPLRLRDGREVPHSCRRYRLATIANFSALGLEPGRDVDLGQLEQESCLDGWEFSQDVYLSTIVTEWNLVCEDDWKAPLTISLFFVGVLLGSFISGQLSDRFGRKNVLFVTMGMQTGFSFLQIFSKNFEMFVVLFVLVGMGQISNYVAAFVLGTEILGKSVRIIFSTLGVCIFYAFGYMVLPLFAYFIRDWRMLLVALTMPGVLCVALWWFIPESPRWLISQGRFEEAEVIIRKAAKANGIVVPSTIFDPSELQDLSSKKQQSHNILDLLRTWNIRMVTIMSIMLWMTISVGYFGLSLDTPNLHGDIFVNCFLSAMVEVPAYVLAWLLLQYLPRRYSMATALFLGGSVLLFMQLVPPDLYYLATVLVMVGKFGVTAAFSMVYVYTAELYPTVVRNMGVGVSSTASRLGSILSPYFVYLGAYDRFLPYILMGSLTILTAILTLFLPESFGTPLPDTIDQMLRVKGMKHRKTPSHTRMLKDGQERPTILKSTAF
In short: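 Caco-2 cells seeded at 1.0×10^5 cells/well on 0.4 µm polycarbonate inserts, cultured 21 days in MEM; monolayers with TEER over 250 Ω·cm² used. Compound at 25 µM final in HBSS, added apically, with or without 100 µM L-carnitine, 37 °C. Basolateral samples taken at 15, 30, 45, 60, 90, 120 min. Analysed by UPLC-MS/MS to give Papp. Triplicate runs.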

Mus musculus [5] = assay: Toxicity in Kunming mouse assessed as inflammatory infiltrates in kidney at 102 mg/kg, po administered once daily for 14 days by hematoxylin/eosin staining based optical microscopic analysis; type: organism-based; conditions: in vivo, 336 h; in short: as §1

Ratio [2]: 11
Stability [3]: Stable
Ratio [4]: 1.6 to 3.6
Compound: C[N+](C)(C)CC(CC(=O)[O-])OC(=O)CCCCC(=O)Nc1ccn([C@@H]2O[C@H](CO)[C@@H](O)C2(F)F)c(=O)n1 (stereo not given in full)
Activity (Mus musculus [1]): Non-Toxic
Activity (Mus musculus [5]): Non-Toxic
